Assay results taken from ChEMBL document CHEMBL4627281, “A small molecule inhibitor of PCSK9 that antagonizes LDL receptor binding via interaction with a cryptic PCSK9 binding groove” (Bioorg Med Chem, 2020).
The source made the active and inactive calls. The rule behind the calls is not given here.

What was measured:
[1] = biological target: Mast/stem cell growth factor receptor Kit (Homo sapiens, UniProt P10721); experiment: (§1) Inhibition of recombinant human N-terminal GST-tagged c-Kit (544 to end residues) expressed in baculovirus infected Sf21 insect cells using FAM-labelled P22 peptide as substrate preincubated for 10 mins followed by substrate addition and measured after 1 hr in presence of ATP by fluorescence assay
Sequence of Mast/stem cell growth factor receptor Kit (P10721 whole entry): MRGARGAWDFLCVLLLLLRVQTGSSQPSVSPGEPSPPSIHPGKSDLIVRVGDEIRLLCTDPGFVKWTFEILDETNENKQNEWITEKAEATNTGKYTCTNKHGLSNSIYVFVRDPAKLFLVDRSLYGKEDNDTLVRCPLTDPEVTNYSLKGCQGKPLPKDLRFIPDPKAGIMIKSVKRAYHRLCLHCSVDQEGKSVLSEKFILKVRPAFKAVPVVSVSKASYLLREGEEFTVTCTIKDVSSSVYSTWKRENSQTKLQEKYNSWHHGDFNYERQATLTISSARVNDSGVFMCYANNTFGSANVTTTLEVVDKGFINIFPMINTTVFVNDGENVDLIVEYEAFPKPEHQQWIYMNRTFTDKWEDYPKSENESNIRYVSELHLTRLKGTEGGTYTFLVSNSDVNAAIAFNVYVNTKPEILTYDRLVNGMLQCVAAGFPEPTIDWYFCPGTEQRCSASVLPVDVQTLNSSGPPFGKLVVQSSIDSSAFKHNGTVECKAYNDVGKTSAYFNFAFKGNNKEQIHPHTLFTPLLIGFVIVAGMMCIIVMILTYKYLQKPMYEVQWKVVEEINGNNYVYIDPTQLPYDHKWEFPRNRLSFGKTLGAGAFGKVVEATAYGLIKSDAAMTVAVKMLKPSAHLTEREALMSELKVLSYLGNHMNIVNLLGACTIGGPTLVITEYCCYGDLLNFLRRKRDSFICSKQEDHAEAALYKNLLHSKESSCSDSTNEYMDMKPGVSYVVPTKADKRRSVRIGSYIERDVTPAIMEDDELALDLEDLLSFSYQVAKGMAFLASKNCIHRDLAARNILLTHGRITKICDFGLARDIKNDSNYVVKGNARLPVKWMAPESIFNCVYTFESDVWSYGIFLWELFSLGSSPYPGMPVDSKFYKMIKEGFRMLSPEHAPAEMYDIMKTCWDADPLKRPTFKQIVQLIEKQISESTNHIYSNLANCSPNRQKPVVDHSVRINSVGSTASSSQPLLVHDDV

[2] = AUCinfinity in CD1 mouse at 0.4 mg/kg, iv administered as cassette dose measured upto 24 hrs by LC-MS/MS analysis; assay type: ADME, organism-based; parameters: dose 0.4 mg/kg, route intravenous, time infinity; settings: in vivo
Summary of the method: (§2)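 Male CD1 mice (second cassette 28–29 g, 7–8 weeks) given one IV 5-in-1 cassette at 0.4 mg/kg per compound in 5% DMAC/5% Solutol HS15/90% saline. Blood (~20 µL) into K2EDTA from the facial vein at 0.083–24 h, terminal bleed by cardiac puncture under isoflurane. Blood diluted with deionised water, stored at −80 °C, analysed by positive-ESI mass spectrometry.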

[3] = Mean residence time (0 to infinity) in CD1 mouse at 0.4 mg/kg, iv administered as cassette dose measured upto 24 hrs by LC-MS analysis; assay type: ADME, organism-based; settings: in vivo; summary of the method: as §2
[4] = biological target: PCSK9/LDLR (Homo sapiens, UniProt Q8NBP7); experiment: Inhibition of recombinant human His-tagged PCSK9 interaction with recombinant LDLR AB domain (unknown origin) measured after 3 hrs by horseradish peroxidase-coupled TMB substrate based spectrophotometry; assay type: protein assay
Sequence of PCSK9/LDLR (Q8NBP7 31-152 limits assumed): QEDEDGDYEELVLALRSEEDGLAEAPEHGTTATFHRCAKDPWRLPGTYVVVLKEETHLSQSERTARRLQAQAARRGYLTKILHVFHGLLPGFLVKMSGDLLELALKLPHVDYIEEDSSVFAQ
Sequence of PCSK9/LDLR (Q8NBP7 153-692 limits assumed): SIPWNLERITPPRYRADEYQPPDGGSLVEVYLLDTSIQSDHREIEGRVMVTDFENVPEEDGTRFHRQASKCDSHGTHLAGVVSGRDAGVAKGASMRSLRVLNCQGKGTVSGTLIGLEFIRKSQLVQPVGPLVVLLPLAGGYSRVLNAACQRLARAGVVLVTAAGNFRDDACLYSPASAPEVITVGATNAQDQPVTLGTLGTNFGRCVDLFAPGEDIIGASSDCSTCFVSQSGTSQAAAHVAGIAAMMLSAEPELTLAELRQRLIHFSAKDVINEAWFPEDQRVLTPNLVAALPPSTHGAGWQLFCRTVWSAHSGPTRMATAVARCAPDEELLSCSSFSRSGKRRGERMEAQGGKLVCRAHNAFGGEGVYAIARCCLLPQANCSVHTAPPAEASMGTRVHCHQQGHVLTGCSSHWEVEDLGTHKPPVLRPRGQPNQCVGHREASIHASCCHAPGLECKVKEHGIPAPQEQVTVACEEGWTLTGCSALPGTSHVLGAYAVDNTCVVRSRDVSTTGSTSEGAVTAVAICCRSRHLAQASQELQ
Sequence of PCSK9/LDLR (P01130 22-860 partner limits assumed): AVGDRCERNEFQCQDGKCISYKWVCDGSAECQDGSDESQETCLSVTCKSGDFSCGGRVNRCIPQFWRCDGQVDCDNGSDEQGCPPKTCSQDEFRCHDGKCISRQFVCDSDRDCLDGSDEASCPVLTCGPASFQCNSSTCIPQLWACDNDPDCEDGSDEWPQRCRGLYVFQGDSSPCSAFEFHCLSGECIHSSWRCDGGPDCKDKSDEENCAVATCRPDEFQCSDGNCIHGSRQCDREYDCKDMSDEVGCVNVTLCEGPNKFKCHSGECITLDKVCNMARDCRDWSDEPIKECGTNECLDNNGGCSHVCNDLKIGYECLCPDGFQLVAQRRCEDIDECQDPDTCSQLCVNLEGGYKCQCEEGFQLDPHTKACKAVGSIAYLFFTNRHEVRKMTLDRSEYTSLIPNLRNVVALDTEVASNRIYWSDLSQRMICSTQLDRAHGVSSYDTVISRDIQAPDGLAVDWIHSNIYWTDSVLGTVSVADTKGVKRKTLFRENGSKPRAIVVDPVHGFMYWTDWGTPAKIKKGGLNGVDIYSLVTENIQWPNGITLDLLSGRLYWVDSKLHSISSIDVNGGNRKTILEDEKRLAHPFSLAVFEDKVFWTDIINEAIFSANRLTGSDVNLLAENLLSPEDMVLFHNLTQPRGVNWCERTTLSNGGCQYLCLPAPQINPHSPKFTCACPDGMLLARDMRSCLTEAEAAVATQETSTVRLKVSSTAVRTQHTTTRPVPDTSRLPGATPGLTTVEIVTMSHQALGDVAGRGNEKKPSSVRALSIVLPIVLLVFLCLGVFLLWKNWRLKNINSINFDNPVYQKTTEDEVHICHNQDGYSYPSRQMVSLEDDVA
Summary of the method: (§3)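 ELISA plates pre-coated with LDLR-EGF-AB domain. Compounds serially diluted from 10 mM DMSO stocks in reaction buffer, with 7 ng His-tagged human PCSK9 added, 3 h at room temperature with shaking. Binding detected with biotinylated anti-His antibody (1 h), then HRP-streptavidin (20 min), then substrate (15 min); absorbance read at 450/540 nm. IC50 taken from the % inhibition curve.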

[5] = biological target: Platelet-derived growth factor receptor beta (Homo sapiens, UniProt P09619); experiment: as §1, with “PDGFRbeta cytoplasmic domain (557” for “c-Kit (544”, “1106” for “end”, “expression system” for “infected Sf21 insect cells”
Sequence of Platelet-derived growth factor receptor beta (P09619 whole entry, the tested form may be a part): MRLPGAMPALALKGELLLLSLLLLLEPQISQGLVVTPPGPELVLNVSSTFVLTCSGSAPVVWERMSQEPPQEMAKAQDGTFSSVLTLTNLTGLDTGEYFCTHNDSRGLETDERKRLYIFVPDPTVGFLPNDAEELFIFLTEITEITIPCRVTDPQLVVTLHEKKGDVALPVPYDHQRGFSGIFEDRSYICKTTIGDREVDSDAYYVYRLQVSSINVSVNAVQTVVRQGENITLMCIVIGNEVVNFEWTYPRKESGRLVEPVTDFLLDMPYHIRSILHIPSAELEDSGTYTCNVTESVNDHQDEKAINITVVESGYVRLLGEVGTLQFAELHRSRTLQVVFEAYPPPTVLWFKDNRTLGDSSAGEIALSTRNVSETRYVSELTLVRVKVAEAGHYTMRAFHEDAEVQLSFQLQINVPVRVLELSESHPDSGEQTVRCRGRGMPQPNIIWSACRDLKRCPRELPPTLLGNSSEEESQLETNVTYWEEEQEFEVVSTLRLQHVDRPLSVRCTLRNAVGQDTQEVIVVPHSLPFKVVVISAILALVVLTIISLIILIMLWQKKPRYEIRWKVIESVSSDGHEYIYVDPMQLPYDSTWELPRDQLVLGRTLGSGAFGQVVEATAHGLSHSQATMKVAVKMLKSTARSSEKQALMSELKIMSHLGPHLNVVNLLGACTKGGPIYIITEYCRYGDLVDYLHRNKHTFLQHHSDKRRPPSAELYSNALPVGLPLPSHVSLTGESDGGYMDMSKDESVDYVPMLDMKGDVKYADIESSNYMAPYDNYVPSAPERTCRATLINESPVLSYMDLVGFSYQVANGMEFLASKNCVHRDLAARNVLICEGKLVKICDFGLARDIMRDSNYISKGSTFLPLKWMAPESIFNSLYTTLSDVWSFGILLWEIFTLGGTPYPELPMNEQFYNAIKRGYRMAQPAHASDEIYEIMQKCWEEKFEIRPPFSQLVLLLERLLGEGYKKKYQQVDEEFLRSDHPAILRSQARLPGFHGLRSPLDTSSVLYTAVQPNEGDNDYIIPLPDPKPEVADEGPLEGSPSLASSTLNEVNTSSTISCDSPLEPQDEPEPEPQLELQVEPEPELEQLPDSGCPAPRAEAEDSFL

[6] = Volume of distribution at steady state in CD1 mouse at 0.4 mg/kg, iv administered as cassette dose measured upto 24 hrs by LC-MS/MS analysis; assay type: ADME, organism-based; settings: in vivo, read-out: Vdss; summary of the method: as §2
[7] = biological target: Tyrosine-protein kinase ABL1 (Homo sapiens, UniProt P00519); experiment: Inhibition of recombinant human N-terminal His-tagged Abl (2 to 1130 residues) expressed in baculovirus expression system using FAM-labelled P2 peptide as substrate preincubated for 10 mins followed by substrate addition and measured after 1 hr in presence of ATP by fluorescence assay
[8] = Clearance in CD1 mouse at 0.4 mg/kg, iv administered as cassette dose measured upto 24 hrs by LC-MS/MS analysis; assay type: ADME, organism-based; settings: in vivo; summary of the method: as §2
[9] = Terminal half life in CD1 mouse at 0.4 mg/kg, iv administered as cassette dose measured upto 24 hrs by LC-MS/MS analysis; assay type: ADME, organism-based; settings: in vivo, read-out: beta t1/2 (converted); summary of the method: as §2
[10] = AUClast in CD1 mouse at 0.4 mg/kg, iv administered as cassette dose measured upto 24 hrs by LC-MS/MS analysis; assay type: ADME, organism-based; parameters: time < 24 hr, dose 0.4 mg/kg, route intravenous; settings: in vivo; summary of the method: as §2
[11] = biological target: Proto-oncogene tyrosine-protein kinase Src (Homo sapiens, UniProt P12931); experiment: Inhibition of recombinant human full-length N-terminal GST-tagged SRC (1 to 536 residues) expressed in baculovirus expression system using FAM-labelled P4 peptide as substrate preincubated for 10 mins followed by substrate addition and measured after 1 hr in presence of ATP by fluorescence assay
Sequence of Proto-oncogene tyrosine-protein kinase Src (P12931 2-536 limits assumed): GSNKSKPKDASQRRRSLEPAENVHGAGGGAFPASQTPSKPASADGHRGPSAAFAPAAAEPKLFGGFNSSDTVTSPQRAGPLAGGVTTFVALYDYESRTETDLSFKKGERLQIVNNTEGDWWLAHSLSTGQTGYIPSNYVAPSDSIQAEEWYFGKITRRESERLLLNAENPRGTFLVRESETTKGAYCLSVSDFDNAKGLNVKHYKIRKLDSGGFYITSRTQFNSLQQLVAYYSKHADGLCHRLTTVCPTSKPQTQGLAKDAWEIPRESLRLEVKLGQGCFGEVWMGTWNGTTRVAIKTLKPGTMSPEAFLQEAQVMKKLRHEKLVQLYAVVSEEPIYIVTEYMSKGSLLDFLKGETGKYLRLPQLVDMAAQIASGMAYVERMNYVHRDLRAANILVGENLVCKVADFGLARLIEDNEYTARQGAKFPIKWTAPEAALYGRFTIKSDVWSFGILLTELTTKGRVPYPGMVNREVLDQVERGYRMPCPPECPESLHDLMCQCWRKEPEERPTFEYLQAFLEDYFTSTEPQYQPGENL

[12] = test system: PCSK9/LDLR (Homo sapiens), Q8NBP7+P01130 [D374Y]; experiment: Inhibition of PCSK9 D374Y mutant (unknown origin) and LDLR protein-protein interaction in human HepG2 cells assessed as increase in Bodipy FL-labelled LDL uptake preincubated for 16 hrs followed by Bodipy FL-labelled LDL addition and measured after 4 hrs by fluorescence assay; assay type: cell-based
Summary of the method: (§4)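 HepG2 cells seeded at 2 × 10^5 cells/mL and attached overnight, then incubated 16 h with PCSK9-D374Y (2 μg/mL) plus compound (0.1 or 1 µM). Medium replaced with 10 μg/mL Bodipy FL LDL for 4 h. Cells washed with warm PBS; fluorescence read at ex 485/em 530 nm. Mean ± S.D.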

[13] = biological target: PCSK9/LDLR (Homo sapiens) (UniProt Q8NBP7+P01130); experiment: Inhibition of recombinant human His-tagged PCSK9 interaction with recombinant LDLR AB domain (unknown origin) at higher concentration measured after 3 hrs by horseradish peroxidase-coupled TMB substrate based spectrophotometry relative to control; assay type: protein assay; summary of the method: as §3
Sequence of PCSK9/LDLR (Homo sapiens) (P01130 22-860 partner limits assumed): as the sequence (P01130 22-860 partner limits assumed) above
Sequence of PCSK9/LDLR (Homo sapiens) (Q8NBP7 31-152 limits assumed): as the sequence (Q8NBP7 31-152 limits assumed) above
Sequence of PCSK9/LDLR (Homo sapiens) (Q8NBP7 153-692 limits assumed): as the sequence (Q8NBP7 153-692 limits assumed) above

[14] = test system: PCSK9/LDLR (Homo sapiens), Q8NBP7+P01130 [D374Y]; experiment: Inhibition of PCSK9 D374Y mutant (unknown origin) and LDLR protein-protein interaction in human HepG2 cells assessed as increase in Bodipy FL-labelled LDL uptake at 0.1 or 1 uM preincubated for 16 hrs followed by Bodipy FL-labelled LDL addition and measured after 4 hrs by fluorescence assay; assay type: cell-based; summary of the method: as §4

Compound	IC50 [1]	AUC(0-inf) [2]	MRT inf [3]	IC50 [4]	IC50 [5]	Vd [6]	IC50 [7]	clearance [8]	half-life [9]	AUC(0-t) at 24 h [10]	IC50 [11]	inhibition [12]	Imax [13]	inhibition [14]
Cc1cn(-c2cc(CN3CCC[C@H](N)C3)cc(NC(=O)c3ccc(C)c(Nc4nccc(-c5ccc(F)cc5)n4)c3)c2)cn1	1.96 µM	297 ng·h/mL	10.4 h	0.428 µM	2.04 µM	13.3 L/kg	> 10 µM	23.5 mL/min/kg	10.8 h	243 ng·h/mL	> 10 µM			
Cc1cn(-c2cc(CN3CCN(C)CC3)cc(NC(=O)c3ccc(C)c(Nc4nccc(-c5ccccc5)n4)c3)c2)cn1	2.57 µM	187 ng·h/mL	2.66 h	0.714 µM	5.42 µM	5.65 L/kg	> 10 µM	35.7 mL/min/kg	3.29 h	166 ng·h/mL	> 10 µM			
Cc1cn(-c2cc(NC(=O)c3ccc(C)c(Oc4cccc5ccncc45)c3)cc(N3CCN(C)CC3)c2)cn1	0.227 µM	133 ng·h/mL	2.3 h	0.078 µM	3.29 µM	6.7 L/kg	> 10 µM	50.8 mL/min/kg	2.77 h	128 ng·h/mL	2.61 to 2.62 µM	Dose-dependent effect	> 35%	
Cc1cc(-c2cc(NC(=O)c3ccc(C)c(Nc4nccc(-c5ccc(F)cc5)n4)c3)cc(N3CCN(C)CC3)c2)on1	3.1 µM			10.7 µM	5.52 µM		> 10 µM				> 10 µM			
Cc1cn(-c2cc(CCS(N)(=O)=O)cc(NC(=O)c3ccc(C)c(Nc4nccc(-c5ccccc5)n4)c3)c2)cn1	6 µM	63.7 ng·h/mL	0.239 h	13.4 µM	> 10 µM	1.72 L/kg	> 10 µM	110 mL/min/kg	0.216 h	58.5 ng·h/mL	> 10 µM			
Cc1cn(-c2cc(NC(=O)c3ccc(C)c(C(=O)c4cccc(C#N)c4)c3)cc(N3CCN(C)CC3)c2)cn1	> 10 µM	83 ng·h/mL	0.96 h	2.13 µM	> 10 µM	4.7 L/kg	> 10 µM	81 mL/min/kg	1.09 h	78 ng·h/mL	> 10 µM			
Cc1cn(-c2cc(NC(=O)c3ccc(C)c(Nc4nccc(-c5cccnc5)n4)c3)cc(C(F)(F)F)c2)cn1 [NILOTINIB]				9.8 µM										
Cc1cn(-c2cc(/C=C/C(=O)O)cc(NC(=O)c3ccc(C)c(Nc4nccc(-c5ccccc5)n4)c3)c2)cn1	2.77 µM			11.3 µM	> 10 µM		> 10 µM				> 10 µM			
Cc1cn(-c2cc(CN3CCCC[C@H]3C(N)=O)cc(NC(=O)c3ccc(C)c(Nc4nccc(-c5ccc(F)cc5)n4)c3)c2)cn1	9.87 µM			2.57 µM	> 10 µM		> 10 µM				> 10 µM			
Cc1cn(-c2cc(NC(=O)c3ccc(C)c(Nc4nccc(-c5ccccc5)n4)c3)cc(C(F)(F)F)c2)cn1	0.592 µM			8.4 µM	2.48 µM						> 10 µM			
Cc1cn(-c2cc(NC(=O)c3ccc(C)c(Nc4nccc(-c5ccc(F)cc5)n4)c3)cc(N3CCOCC3)c2)cn1	0.79 µM			40.1 µM	> 10 µM		> 10 µM				> 10 µM			
Cc1cn(-c2cc(NC(=O)c3ccc(C)c(Oc4ccccc4)c3)cc(N3CCN(C)CC3)c2)cn1	> 10 µM	384 ng·h/mL	8.98 h	0.759 µM	7.66 µM	9.26 L/kg	> 10 µM	17.5 mL/min/kg	7.36 h	338 ng·h/mL	> 10 µM		20%	inactive
Cc1cn(-c2cc(CCC(=O)O)cc(NC(=O)c3ccc(C)c(Nc4nccc(-c5ccccc5)n4)c3)c2)cn1	0.347 µM			9.28 µM	> 10 µM		> 10 µM				> 10 µM			
Cc1cn(-c2cc(NC(=O)c3ccc(C)c(Nc4nccc(-c5ccccc5)n4)c3)cc(N3CCN(C)CC3)c2)cn1	2.88 µM	204 ng·h/mL	2.16 h	0.758 µM	> 10 µM	4.3 L/kg	> 10 µM	32.8 mL/min/kg	2.21 h	189 ng·h/mL	> 10 µM	Dose-dependent effect	> 35%	
Cc1cn(-c2cc(NC(=O)c3ccc(C)c(Nc4nccc(-c5ccccc5)n4)c3)cc(N3CCNCC3)c2)cn1	1.49 µM	127 ng·h/mL	1.19 h	0.491 µM	1.51 µM	3.74 L/kg		52.5 mL/min/kg	1.64 h	116 ng·h/mL	4.36 µM			
Cc1ccc(C(=O)Nc2cc(N3CCN(C)CC3)cc(-n3cnc(C)c3)c2)cc1	> 10 µM			26.3 µM	> 10 µM		> 10 µM				> 10 µM			
Cc1cn(-c2cc(CN3CCCC[C@H]3C(=O)O)cc(NC(=O)c3ccc(C)c(Nc4nccc(-c5ccc(F)cc5)n4)c3)c2)cn1	> 10 µM			14 µM	> 10 µM		> 10 µM				> 10 µM			
Cc1ccc(C(=O)Nc2cccc(N3CCN(C)CC3)c2)cc1Nc1nccc(-c2ccc(F)cc2)n1	0.093 µM			3.29 µM	> 10 µM		> 10 µM				> 10 µM			
Cc1cn(-c2cc(NC(=O)c3ccc(C)c(Oc4ccccc4)c3)cc(C(F)(F)F)c2)cn1	0.618 µM	541 ng·h/mL	2.27 h	13.4 µM	> 10 µM	1.69 L/kg	> 10 µM	12.5 mL/min/kg	2.15 h	508 ng·h/mL	> 10 µM			
CCCCc1cc(NC(=O)c2ccc(C)c(Nc3nccc(-c4ccccc4)n3)c2)cc(-n2cnc(C)c2)c1	0.302 µM			7.41 µM	> 10 µM						> 10 µM			
